Several values for one entry are separate records, joined by “and”; a condition that tells them apart may be missing. Equal values may be shown once.
Tests used:
[1] = biological target: T1, DNA topoisomerase 1 (Homo sapiens) (UniProt P11387); assay: Inhibition of recombinant human DNA topoisomerase-1-mediated relaxation of supercoiled DNA pBR322 at 100 uM after 7 hrs using ethidium bromide staining by agarose gel electrophoresis analysis
T1 sequence (whole entry): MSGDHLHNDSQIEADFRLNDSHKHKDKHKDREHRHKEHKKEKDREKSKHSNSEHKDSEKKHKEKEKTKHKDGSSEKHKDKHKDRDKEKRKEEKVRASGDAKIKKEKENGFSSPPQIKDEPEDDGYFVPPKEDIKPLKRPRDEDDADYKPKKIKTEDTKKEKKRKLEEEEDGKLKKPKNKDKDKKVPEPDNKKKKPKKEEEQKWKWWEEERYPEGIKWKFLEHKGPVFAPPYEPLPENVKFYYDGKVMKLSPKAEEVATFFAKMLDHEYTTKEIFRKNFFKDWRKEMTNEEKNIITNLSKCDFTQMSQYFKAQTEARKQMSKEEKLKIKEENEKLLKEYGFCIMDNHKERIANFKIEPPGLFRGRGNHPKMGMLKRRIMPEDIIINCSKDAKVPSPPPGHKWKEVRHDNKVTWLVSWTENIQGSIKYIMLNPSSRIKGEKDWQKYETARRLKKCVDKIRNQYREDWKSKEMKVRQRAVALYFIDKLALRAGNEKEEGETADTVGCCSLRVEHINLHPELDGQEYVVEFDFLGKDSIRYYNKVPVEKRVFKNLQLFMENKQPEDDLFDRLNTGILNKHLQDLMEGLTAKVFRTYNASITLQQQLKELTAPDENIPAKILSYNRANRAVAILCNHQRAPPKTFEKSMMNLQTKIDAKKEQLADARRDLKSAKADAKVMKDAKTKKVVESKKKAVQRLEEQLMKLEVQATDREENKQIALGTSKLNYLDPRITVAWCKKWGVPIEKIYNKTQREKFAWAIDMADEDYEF
How it was run: (§1)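 pBR322 (100 ng) incubated with recombinant human topo I (0.4 units) ± compound for 30 min at 37 °C. Buffer: 10 mM Tris-HCl pH 7.9, 150 mM NaCl, 0.1% BSA, 1 mM spermidine, 5% glycerol. Quenched with sarcosyl stop solution. 1% agarose gel run at 15 V for 7 h in TAE, ethidium bromide stain, supercoiled DNA quantified under UV.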

[2] = biological target: T1, DNA topoisomerase 1 (Homo sapiens); assay: Inhibition of recombinant human DNA topoisomerase-1-mediated relaxation of supercoiled DNA pBR322 at 20 uM after 7 hrs using ethidium bromide staining by agarose gel electrophoresis analysis; how it was run: as §1
[3] = biological target: DNA topoisomerase 2-alpha (Homo sapiens) (UniProt P11388); assay: Inhibition of human DNA topoisomerase-2a-mediated relaxation of supercoiled DNA pBR322 at 100 uM after 4 hrs using ethidium bromide staining by agarose gel electrophoresis analysis
How it was run: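 Supercoiled pBR322 (200 ng) incubated with human topo IIα (1 unit) ± compound for 30 min at 30 °C. Buffer: 10 mM Tris-HCl pH 7.9, 50 mM NaCl, 50 mM KCl, 5 mM MgCl2, 1 mM EDTA, 1 mM ATP, BSA. Stopped with EDTA. 1% agarose gel run at 25 V for 4 h in TAE, ethidium bromide stain, supercoiled DNA quantified by UV imaging.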

HeLa [4] = assay: Cell cycle arrest in human HeLa cells assessed as accumulation at S phase phase at 50 uM after 24 hrs using […] by flow cytometry analysis relative to control; type: functional
How it was run: (§2)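 HeLa cells exposed to graded compound concentrations for 24 h, harvested by centrifugation, PBS-washed twice, fixed overnight on ice in 70% ethanol. Stained with 10 μg/mL propidium iodide plus 0.5 mg/mL RNase and 0.1% Triton X-100 in PBS, 30 min at 37 °C in the dark. Flow cytometry gates: sub-G0/G1, G0/G1, S, G2/M.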

HeLa [5] = assay: Cell cycle arrest in human HeLa cells assessed as accumulation at S phase phase at 10 uM after 24 hrs using ethidium bromide staining by flow cytometry analysis relative to control; type: functional; details: in the assay text read “propidium iodide staining” for “ethidium bromide staining”; how it was run: as §2
[6] = Cytotoxicity against human MCF10A cells after 2 days; type: cell-based, MCF-10A
How it was run: (§3)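 Cells seeded at 2-4 × 10^4 per well in medium with 10% FBS and incubated overnight at 37 °C, 5% CO2. Graded compound concentrations added on day 2. CCK-8 reagent added on day 4 for a further 4 h, absorbance read at 450 nm. IC50 from a four-parameter logistic fit; mean ± S.D. of three experiments run in triplicate.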

HeLa [7] = assay: Cell cycle arrest in human HeLa cells assessed as accumulation at G0/G1 phase phase at 50 uM after 24 hrs using […] by flow cytometry analysis relative to control; type: functional; how it was run: as §2
HeLa [8] = assay: Cell cycle arrest in human HeLa cells assessed as accumulation at G2/M phase phase at 10 uM after 24 hrs using ethidium bromide staining by flow cytometry analysis relative to control; type: functional; details: in the assay text read “propidium iodide staining” for “ethidium bromide staining”; how it was run: as §2
HeLa [9] = assay: Cell cycle arrest in human HeLa cells assessed as accumulation at G0/G1 phase phase at 25 uM after 24 hrs using […] by flow cytometry analysis relative to control; type: functional; how it was run: as §2
HeLa [10] = assay: Cell cycle arrest in human HeLa cells assessed as accumulation at sub-G0/G1 phase at 25 uM after 24 hrs using […] by flow cytometry analysis relative to control; type: functional; how it was run: as §2
HeLa [11] = assay: Cell cycle arrest in human HeLa cells assessed as accumulation at S phase phase at 25 uM after 24 hrs using […] by flow cytometry analysis relative to control; type: functional; how it was run: as §2
[12] = Cytotoxicity against human HCT15 cells after 2 days; type: functional, cell-based, HCT-15; how it was run: as §3
HeLa [13] = assay: Cell cycle arrest in human HeLa cells assessed as accumulation at sub-G0/G1 phase at 10 uM after 24 hrs using ethidium bromide staining by flow cytometry analysis relative to control; type: functional; details: in the assay text read “propidium iodide staining” for “ethidium bromide staining”; how it was run: as §2
HeLa [14] = assay: Cell cycle arrest in human HeLa cells assessed as accumulation at G2/M phase phase at 50 uM after 24 hrs using […] by flow cytometry analysis relative to control; type: functional; how it was run: as §2
DU-145 = assay: Cytotoxicity against human DU145 cells after 2 days; type: functional, cell-based; how it was run: as §3
HeLa [15] = assay: Cell cycle arrest in human HeLa cells assessed as accumulation at S phase phase at 5 uM after 24 hrs using ethidium bromide staining by flow cytometry analysis relative to control; type: functional; details: in the assay text read “propidium iodide staining” for “ethidium bromide staining”; how it was run: as §2
T47D = assay: Cytotoxicity against human T47D cells after 2 days; type: functional, cell-based; details: t47d; how it was run: as §3
HeLa [16] = assay: Cell cycle arrest in human HeLa cells assessed as accumulation at G0/G1 phase phase at 5 uM after 24 hrs using ethidium bromide staining by flow cytometry analysis relative to control; type: functional; details: in the assay text read “propidium iodide staining” for “ethidium bromide staining”; how it was run: as §2
HeLa [17] = assay: Cell cycle arrest in human HeLa cells assessed as accumulation at G2/M phase phase at 25 uM after 24 hrs using […] by flow cytometry analysis relative to control; type: functional; how it was run: as §2
HeLa [18] = assay: Cell cycle arrest in human HeLa cells assessed as accumulation at sub-G0/G1 phase at 50 uM after 24 hrs using […] by flow cytometry analysis relative to control; type: functional; how it was run: as §2
HeLa [19] = assay: Cell cycle arrest in human HeLa cells assessed as accumulation at G0/G1 phase phase at 10 uM after 24 hrs using ethidium bromide staining by flow cytometry analysis relative to control; type: functional; details: in the assay text read “propidium iodide staining” for “ethidium bromide staining”; how it was run: as §2
HeLa [20] = assay: Cell cycle arrest in human HeLa cells assessed as accumulation at G2/M phase phase at 5 uM after 24 hrs using ethidium bromide staining by flow cytometry analysis relative to control; type: functional; details: in the assay text read “propidium iodide staining” for “ethidium bromide staining”; how it was run: as §2

Sequence of DNA topoisomerase 2-alpha (Homo sapiens) (P11388 whole entry): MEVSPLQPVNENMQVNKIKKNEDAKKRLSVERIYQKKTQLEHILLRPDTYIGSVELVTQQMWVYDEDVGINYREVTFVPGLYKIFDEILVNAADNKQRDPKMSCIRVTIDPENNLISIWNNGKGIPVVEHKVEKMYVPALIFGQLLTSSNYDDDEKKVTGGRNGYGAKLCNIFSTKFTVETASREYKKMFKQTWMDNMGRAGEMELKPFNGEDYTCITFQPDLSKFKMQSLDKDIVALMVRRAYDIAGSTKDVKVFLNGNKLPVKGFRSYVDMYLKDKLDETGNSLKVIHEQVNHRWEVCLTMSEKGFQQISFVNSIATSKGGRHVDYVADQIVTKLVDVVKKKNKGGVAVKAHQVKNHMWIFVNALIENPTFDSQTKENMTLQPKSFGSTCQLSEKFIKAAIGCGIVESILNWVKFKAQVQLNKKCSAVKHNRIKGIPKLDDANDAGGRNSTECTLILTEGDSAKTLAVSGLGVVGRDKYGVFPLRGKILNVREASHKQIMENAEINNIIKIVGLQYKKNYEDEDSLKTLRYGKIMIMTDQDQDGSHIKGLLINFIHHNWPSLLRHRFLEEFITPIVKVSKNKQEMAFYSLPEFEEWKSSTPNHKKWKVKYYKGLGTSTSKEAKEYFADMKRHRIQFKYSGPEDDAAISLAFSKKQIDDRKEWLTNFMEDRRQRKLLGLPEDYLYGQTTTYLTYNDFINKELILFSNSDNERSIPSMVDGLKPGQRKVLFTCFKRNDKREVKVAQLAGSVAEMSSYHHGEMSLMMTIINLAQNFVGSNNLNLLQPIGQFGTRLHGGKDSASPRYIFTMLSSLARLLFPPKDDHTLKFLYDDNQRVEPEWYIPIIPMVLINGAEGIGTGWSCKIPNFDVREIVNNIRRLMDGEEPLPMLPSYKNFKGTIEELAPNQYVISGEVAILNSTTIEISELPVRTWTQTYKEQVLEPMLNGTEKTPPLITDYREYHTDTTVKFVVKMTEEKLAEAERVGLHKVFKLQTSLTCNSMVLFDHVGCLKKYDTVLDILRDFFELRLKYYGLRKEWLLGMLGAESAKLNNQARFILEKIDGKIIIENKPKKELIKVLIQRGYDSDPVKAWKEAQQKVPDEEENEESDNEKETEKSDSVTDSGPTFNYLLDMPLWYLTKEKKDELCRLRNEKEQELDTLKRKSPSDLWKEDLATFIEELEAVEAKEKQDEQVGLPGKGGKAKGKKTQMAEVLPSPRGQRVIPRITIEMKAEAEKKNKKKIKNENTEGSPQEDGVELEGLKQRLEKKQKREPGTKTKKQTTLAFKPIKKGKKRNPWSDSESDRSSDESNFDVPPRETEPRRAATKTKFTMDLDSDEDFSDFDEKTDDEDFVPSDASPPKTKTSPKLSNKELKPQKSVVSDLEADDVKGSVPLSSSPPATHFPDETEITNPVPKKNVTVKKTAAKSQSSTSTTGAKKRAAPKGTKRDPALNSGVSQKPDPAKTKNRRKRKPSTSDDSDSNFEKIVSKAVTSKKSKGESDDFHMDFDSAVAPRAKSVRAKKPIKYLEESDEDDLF

In the case of `Cc1ccc2cc(-c3cccs3)nc(N3CCCCC3)c2c1`, the inhibition [1] is reported as 77.5% and 89.6%, the inhibition [2] is reported as 0% and the inhibition [3] is reported as 3.6% and 13.7%.
In the case of `c1csc(-c2cc3ccccc3c(N3CCNCC3)n2)c1`, the Activity (HeLa [4]) is reported as 1.16%, the Activity (HeLa [5]) is reported as 12.03% and the IC50 ([6]; mcf-10a) is reported as 44.1 µM. It also gave an Activity (HeLa [7]) of 4.52%, an Activity (HeLa [8]) of 16.57% and an Activity (HeLa [9]) of 67.7%. The Activity (HeLa [10]) was 1.77%, the Activity (HeLa [11]) was 8.71% and the IC50 ([12]; hct-15) was 1.25 µM. The Activity (HeLa [13]) was 1.85%, the Activity (HeLa [14]) was 0.72% and the IC50 (DU-145; du-145) was 17.6 µM. The Activity (HeLa [15]) was 13.11%, the IC50 (T47D) was 9.53 µM and the Activity (HeLa [16]) was 59.83%. It also gave an Activity (HeLa [17]) of 14.88%, an Activity (HeLa [18]) of 90.21% and an Activity (HeLa [19]) of 61.34%. It also gave an Activity (HeLa [20]) of 16.28%.
`Cl.c1csc(-c2cc3ccccc3c(N3CCNCC3)n2)c1` showed an Activity (HeLa [4]) of 0.04%, an Activity (HeLa [5]) of 7.13% and an IC50 ([6]; mcf-10a) of 18.1 µM. It also gave an Activity (HeLa [7]) of 0.18%, an Activity (HeLa [8]) of 15.05% and an Activity (HeLa [9]) of 7.25%. For the same compound, the Activity (HeLa [10]) was 85.1%, the Activity (HeLa [11]) was 1.85% and the IC50 ([12]; hct-15) was 5.45 µM. For the same compound, the Activity (HeLa [13]) was 3.57%, the Activity (HeLa [14]) was 0.02% and the IC50 (DU-145; du-145) was 8.25 µM. The Activity (HeLa [15]) was 12.7%, the IC50 (T47D) was 4.51 µM and the Activity (HeLa [16]) was 60.31%. The Activity (HeLa [17]) was 1.23%, the Activity (HeLa [18]) was 99.58% and the Activity (HeLa [19]) was 67.99%. The Activity (HeLa [20]) was 16.24%.
For `CCN1CCN(c2nc(-c3cccs3)cc3cc(C)ccc23)CC1`, the Activity (HeLa [4]) was 0.47%, the Activity (HeLa [5]) was 13.41% and the IC50 ([6]; mcf-10a) was 33.9 µM. The Activity (HeLa [7]) was 2.37%, the Activity (HeLa [8]) was 18.01% and the Activity (HeLa [9]) was 63.92%. The Activity (HeLa [10]) was 3.17%, the Activity (HeLa [11]) was 13.57% and the IC50 ([12]; Homo sapiens, HCT-15, 48 h) was 2.41 µM. The Activity (HeLa [13]) was 2.63%, the Activity (HeLa [14]) was 0.22% and the IC50 (DU-145; Homo sapiens, DU-145, 48 h) was 17.2 µM. It also gave an Activity (HeLa [15]) of 9.77%, an IC50 (T47D) of 8.45 µM and an Activity (HeLa [16]) of 65.61%. The Activity (HeLa [17]) was 13.75%, the Activity (HeLa [18]) was 96.49% and the Activity (HeLa [19]) was 58.48%. For the same compound, the Activity (HeLa [20]) was 17.4%.
With `Nc1nc(-c2cccs2)cc2ccccc12` the Activity (HeLa [4]) was 9.56%, the Activity (HeLa [5]) was 8.2% and the IC50 ([6]; Homo sapiens, MCF-10A, 48 h) was > 50 µM. The Activity (HeLa [7]) was 5.04%, the Activity (HeLa [8]) was 41.79% and the Activity (HeLa [9]) was 11.6%. It also gave an Activity (HeLa [10]) of 18.03%, an Activity (HeLa [11]) of 11.29% and an IC50 ([12]; hct-15) of 1.2 µM. For the same compound, the Activity (HeLa [13]) was 17.43%, the Activity (HeLa [14]) was 59.85% and the IC50 (DU-145; Homo sapiens, DU-145, 48 h) was > 50 µM. The Activity (HeLa [15]) was 9.04%, the IC50 (T47D) was 7.93 µM and the Activity (HeLa [16]) was 44.93%. It also gave an Activity (HeLa [17]) of 47.68%, an Activity (HeLa [18]) of 13.66% and an Activity (HeLa [19]) of 21.33%. For the same compound, the Activity (HeLa [20]) was 28.48%.
In the case of `Cc1ccc2cc(-c3cccs3)nc(N3CCN(C)CC3)c2c1`, the inhibition [1] is reported as 29.6% and 35.9%, the inhibition [2] is reported as 0% and the inhibition [3] is reported as 0%.
For `CCN1CCN(c2nc(-c3cccs3)cc3ccc(C)cc23)CC1`, the inhibition [2] was 6.5% and the inhibition [3] was 0%.

Source: ChEMBL document CHEMBL3286131, “Design, synthesis and systematic evaluation of cytotoxic 3-heteroarylisoquinolinamines as topoisomerases inhibitors” (Eur J Med Chem, 2014)
